Active and inactive are the calls of the source. No cut-off for these calls is given here.

The nature of data set [1]: Clearance in Balb/C mouse at 5 mg/kg, iv. It counts as ADME, organism-based. The arrangement: dose 5 mg/kg, route intravenous. Conditions: in vivo. Summed up: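 Female Balb/C mice given a single 5 mg kg^-1 iv dose in 10% DMSO, 5% Tween 20 in saline. Mice sacrificed at 5, 15, 30 min and 1, 2, 4, 6, 24 h. Plasma from cardiac blood, methanol protein precipitation with olomoucine internal standard, LC–MS (positive ESI MRM). Clearance given in L/h.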

A short description of data set [2]: AUC (infinity) in Sprague-Dawley rat at 5 mg/kg, iv. The format is ADME, organism-based. The arrangement: time infinity, dose 5 mg/kg, route intravenous. Conditions: plasma. In a few lines: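 Female Sprague–Dawley rats dosed iv at 5 mg/kg in 10% DMSO, 5% Tween 20, 85% saline, 0.3% 1 M HCl. Serial tail-vein bleeds at 15, 30 min and 2, 4, 6, 24 h. Plasma was methanol-precipitated with olomoucine internal standard, then analysed by LC–MS (positive ESI MRM).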

For data set [3], the system named is Mus musculus. In words: Inhibition of Histone H3 phosphorylation in tumor of human MV4-11 cells xenografted CrTacNCr-Fox1(nu) athymic mouse at 50 to 100 mg/kg, po bid for 4 days measured after 2 hrs post final dose. It counts as functional, organism-based. Summed up:
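MV4-11 xenograft-bearing athymic mice dosed orally at 50 or 100 mg/kg twice daily for 4 days, starting 17 days after implantation. Tumors harvested 2 h after the final dose. Western blotting for phospho-histone H3 (S10) and phospho-Stat5 (Y694), with total histone H3, total Stat5 and GAPDH as loading controls.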
(A xenograft is tissue or cells of one species grown in another, often human tumour cells in immunodeficient mice.)

Data set [4] can be described thus: Metabolic stability in mouse liver microsomes assessed as parent compound metabolism after 30 mins by LC-MS analysis. As to conditions: read-out: Drug metabolism. The format is ADME, Microsome. In a few lines: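 Male CD1 mouse liver microsomes (1 mg/mL protein) incubated with 10 μM compound plus NADPH 1 mM, UDPGA 2.5 mM and MgCl2 3 mM in 10 mM PBS at 37 °C for 0 and 30 min. NADPH/UDPGA-free controls included. LC–MS quantitation of remaining compound; reported as percent parent metabolized after 30 min.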
On the technique in general: Microsomes from liver hold many membrane-bound enzymes, among them those of drug oxidation.

The nature of data set [5]: Oral bioavailability in Balb/C mouse at 5 mg/kg. The format is ADME, organism-based. Conditions: in vivo. In a few lines: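 Female Balb/C mice given 5 mg/kg po or iv in 10% DMSO, 5% Tween 20 in saline. Killed at 5, 15, 30 min and 1, 2, 4, 6, 24 h; plasma from cardiac blood. Methanol protein precipitation with olomoucine internal standard, then LC-MS (reverse-phase C18, positive ESI MRM).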

For a further data set, the target named is Cytochrome P450 3A4 (Homo sapiens, UniProt P08684). The experiment in a line: Inhibition of human liver microsome CYP3A4 by LC-MS-MS analysis. The format is ADME. Summed up: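 Pooled human liver microsomes (50 donors) at 0.5 mg/mL protein, 10 min incubation; metabolite detected by LC-MS/MS with positive ESI.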
Sequence of Cytochrome P450 3A4 (P08684 whole entry): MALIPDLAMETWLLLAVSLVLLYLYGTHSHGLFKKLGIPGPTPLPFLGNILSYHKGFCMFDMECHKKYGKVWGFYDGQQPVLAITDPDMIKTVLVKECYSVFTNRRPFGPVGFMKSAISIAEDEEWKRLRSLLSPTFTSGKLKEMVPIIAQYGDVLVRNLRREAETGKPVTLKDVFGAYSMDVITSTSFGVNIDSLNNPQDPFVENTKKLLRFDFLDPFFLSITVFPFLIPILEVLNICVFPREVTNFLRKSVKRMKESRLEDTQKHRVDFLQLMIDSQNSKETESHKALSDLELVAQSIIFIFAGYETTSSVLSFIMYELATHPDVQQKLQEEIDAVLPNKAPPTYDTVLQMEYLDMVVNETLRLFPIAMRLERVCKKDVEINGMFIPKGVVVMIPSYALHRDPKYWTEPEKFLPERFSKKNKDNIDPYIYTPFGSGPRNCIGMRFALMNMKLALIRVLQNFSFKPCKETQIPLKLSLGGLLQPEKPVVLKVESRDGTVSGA
Data set [6] is described as follows: Lipophilicity, log D of the compound. The format is physicochemical. As to conditions: octanol/water.
The test system of data set [7] is Mus musculus. The experiment in a line: Toxicity in CrTacNCr-Fox1(nu) athymic mouse assessed as body weight loss at 50 to 100 mg/kg, po administered 10 days post implantation daily for 7 days. It counts as organism-based. The arrangement: dose 50-100 mg/kg, route oral. As to conditions: in vivo.
Data set [8] concerns MV4-11. In words: Antitumor activity against human MV4-11 cells xenografted in CrTacNCr-Fox1(nu) athymic mouse assessed as tumor growth inhibition at 50 mg/kg, po bid administered 10 days post implantation daily for 7 days measured after 11 days. It counts as functional. Also noted: scale not given: the % may be the effect or the level left. In a few lines:
(§1)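 Female adult CrTacNcr-Fox1(nu) athymic mice, s.c. 10^7 FLT3-ITD-positive MV4-11 cells; treatment began at 10 days (mean tumor volume at least 100 mm^3). Oral 50 or 100 mg/kg in 10% DMSO, 20% PEG 400, 5% Tween 80, 65% water, or vehicle alone; n = 5 per group. Dosed twice daily for 7 days, then once daily for 4 days; study ended day 60.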

A short description of data set [9]: Oral bioavailability in Sprague-Dawley rat at 5 mg/kg. The format is ADME, organism-based. As to conditions: in vivo. Summed up: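 Female Sprague-Dawley rats, 5 mg/kg. Oral vehicle 10% DMSO, 5% Tween 80, 20% PEG400 in water; iv vehicle 10% DMSO, 5% Tween 20, 85% saline, 0.3% 1 M HCl. Serial tail-vein plasma at 15, 30 min and 2, 4, 6, 24 h. Methanol precipitation with olomoucine internal standard, then LC-MS (C18 BEH, positive ESI MRM).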

For another data set, the target named is T1, Cytochrome P450 2A6 (Homo sapiens, UniProt P11509).
T1 sequence (P11509 whole entry): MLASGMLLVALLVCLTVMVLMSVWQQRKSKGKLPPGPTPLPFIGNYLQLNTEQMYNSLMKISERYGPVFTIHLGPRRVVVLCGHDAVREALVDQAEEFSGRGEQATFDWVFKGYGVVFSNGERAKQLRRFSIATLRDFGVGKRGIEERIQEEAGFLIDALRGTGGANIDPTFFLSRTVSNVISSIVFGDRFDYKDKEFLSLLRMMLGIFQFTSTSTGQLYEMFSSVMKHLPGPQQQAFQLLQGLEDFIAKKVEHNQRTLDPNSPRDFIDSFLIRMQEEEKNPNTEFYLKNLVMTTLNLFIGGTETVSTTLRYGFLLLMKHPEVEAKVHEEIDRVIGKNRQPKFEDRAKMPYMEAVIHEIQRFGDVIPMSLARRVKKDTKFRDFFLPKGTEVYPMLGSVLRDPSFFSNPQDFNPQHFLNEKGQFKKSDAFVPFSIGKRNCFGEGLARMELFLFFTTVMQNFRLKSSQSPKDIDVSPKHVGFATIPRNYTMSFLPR
The experiment in a line: Inhibition of human liver microsome CYP2A6 by LC-MS-MS analysis. It counts as ADME. In a few lines: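 Pooled human liver microsomes (50 donors) at 0.5 mg/mL protein, incubated for 10 min with isoform-selective probe substrates. Metabolite formation was detected by LC–MS/MS with positive ESI.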

In data set [10] the test system is MV4-11. The experiment in a line: Antitumor activity against human MV4-11 cells xenografted in CrTacNCr-Fox1(nu) athymic mouse assessed as reduction in tumor relapse at 50 to 100 mg/kg, po bid administered 10 days post implantation daily for 7 days measured after 60 days. Also noted: scale not given: the % may be the effect or the level left. The format is functional. As to conditions: dose mg/kg 50-100. In a few lines: as §1

Data set [11] addresses Vascular endothelial growth factor receptor 1 (Homo sapiens) (UniProt P17948). The experiment in a line: Inhibition of FLT1 at 1 uM. In a few lines:
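KINOMEScan competition-binding panel of 442 kinases (386 nonmutant) tested at 1 μM. Binding is read as percent of control ligand competition; <10% of control counts as a hit for the S(10) score.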

The nature of data set [12]: AUC (infinity) in Balb/C mouse at 5 mg/kg, iv. It counts as ADME, organism-based. The arrangement: time infinity, dose 5 mg/kg, route intravenous. Conditions: plasma. In a few lines: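 Female Balb/C mice dosed iv at 5 mg/kg in 10% DMSO, 5% Tween 20 in saline. Mice killed at 5, 15, 30 min and 1, 2, 4, 6, 24 h. Plasma from cardiac blood was methanol-precipitated with olomoucine internal standard, then analysed by LC–MS (positive ESI MRM).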

The next data set concerns Caco-2. The experiment in a line: Permeability across human Caco2 cells. It counts as ADME, cell-based.

Sequence of Vascular endothelial growth factor receptor 1 (Homo sapiens) (P17948 whole entry): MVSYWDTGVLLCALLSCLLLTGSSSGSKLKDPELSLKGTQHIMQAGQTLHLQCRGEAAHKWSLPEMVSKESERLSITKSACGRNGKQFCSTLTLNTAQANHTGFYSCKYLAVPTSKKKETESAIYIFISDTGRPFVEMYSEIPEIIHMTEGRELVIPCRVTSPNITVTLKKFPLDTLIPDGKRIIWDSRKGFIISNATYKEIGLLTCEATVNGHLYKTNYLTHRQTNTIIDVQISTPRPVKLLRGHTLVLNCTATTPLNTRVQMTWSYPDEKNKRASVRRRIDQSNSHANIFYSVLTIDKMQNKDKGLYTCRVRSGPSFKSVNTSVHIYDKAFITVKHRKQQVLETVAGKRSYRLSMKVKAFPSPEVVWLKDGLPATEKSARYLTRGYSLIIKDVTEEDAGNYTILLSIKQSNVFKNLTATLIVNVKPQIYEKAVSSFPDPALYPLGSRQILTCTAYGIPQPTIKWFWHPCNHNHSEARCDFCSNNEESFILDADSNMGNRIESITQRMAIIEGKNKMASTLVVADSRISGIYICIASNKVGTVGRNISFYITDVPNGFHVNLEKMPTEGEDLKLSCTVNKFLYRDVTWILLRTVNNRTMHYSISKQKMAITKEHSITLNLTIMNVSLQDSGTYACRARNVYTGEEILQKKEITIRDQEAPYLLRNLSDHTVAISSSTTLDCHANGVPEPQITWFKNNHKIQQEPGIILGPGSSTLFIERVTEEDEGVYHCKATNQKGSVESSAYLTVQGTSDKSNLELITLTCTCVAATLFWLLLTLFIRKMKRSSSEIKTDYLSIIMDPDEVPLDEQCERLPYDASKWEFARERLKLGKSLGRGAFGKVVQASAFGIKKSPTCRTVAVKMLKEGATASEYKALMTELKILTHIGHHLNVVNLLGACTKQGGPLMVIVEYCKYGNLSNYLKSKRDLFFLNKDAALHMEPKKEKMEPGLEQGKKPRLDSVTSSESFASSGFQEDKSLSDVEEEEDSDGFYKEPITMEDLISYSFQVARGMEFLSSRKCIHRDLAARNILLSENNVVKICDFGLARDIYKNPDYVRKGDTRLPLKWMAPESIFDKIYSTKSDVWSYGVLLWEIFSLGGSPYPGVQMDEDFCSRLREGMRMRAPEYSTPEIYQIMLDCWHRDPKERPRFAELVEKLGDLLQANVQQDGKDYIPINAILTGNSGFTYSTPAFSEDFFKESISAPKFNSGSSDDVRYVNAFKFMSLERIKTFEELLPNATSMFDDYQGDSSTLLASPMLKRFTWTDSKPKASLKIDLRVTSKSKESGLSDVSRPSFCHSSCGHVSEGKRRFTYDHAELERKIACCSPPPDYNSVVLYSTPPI

Molecule `Cc1nn(C)cc1-c1nc2c(N3CCN(Cc4ccc(Cl)cc4)CC3)c(Cl)cnc2[nH]1` [MOBINITINIB] showed a clearance in data set [1] of 0.967 mL/min. Further, the AUC(0-inf) in data set [2] came out at 39.9 µM·h; in [12], 3.75 µM·h. Besides, in the data set on Mus musculus [3], the inhibition entry was “Active”. The metabolised at 0.5 h in data set [4] was 34%. For the same molecule, the bioavailability came to 100% in data set [5] and 79% in data set [9]. Also, the IC50 against Cytochrome P450 3A4 and against Cytochrome P450 2A6 was greater than 10 µM in each case. Further, the logD in data set [6] stood at 3.84. The Activity result is “Non-toxic” in the data set with Mus musculus [7], 42% in the data set with MV4-11 [8] and 60% with MV4-11 [10]. Also, the inhibition in data set [11] turned out to be 0.3%. The same molecule had a permeability with Caco-2 of 18.6 ×10⁻⁶ cm/s.

Usually clearance stands for a measure of how efficiently the substance is removed, as volume per time. The term AUC(0-inf) denotes total exposure, with the tail of the curve extrapolated. As a reminder, the inhibition is how much of the control response was suppressed. One may read the bioavailability as the share of a dose that reaches the circulation, judged against a reference dose that is usually intravenous. Usually IC50 stands for the concentration that gives 50% inhibition. Broadly, the logD is the decadic logarithm of the distribution of all forms, ionised or not, between an organic phase and buffer at a given pH.

The record behind these values is ChEMBL document CHEMBL2203264, “Optimization of imidazo[4,5-b]pyridine-based kinase inhibitors: identification of a dual FLT3/Aurora kinase inhibitor as an orally bioavailable preclinical development candidate for the treatment of acute myeloid leukemia” (J Med Chem, 2012).
